Tests used:
[1] = biological target: T1, Solute carrier family 22 member 7 (Rattus norvegicus, UniProt Q5RLM2); assay: (§1) TP_TRANSPORTER: uptake in Xenopus laevis oocytes; format: functional, cell-based; conditions: oocyte
T1 sequence (Q5RLM2 whole entry): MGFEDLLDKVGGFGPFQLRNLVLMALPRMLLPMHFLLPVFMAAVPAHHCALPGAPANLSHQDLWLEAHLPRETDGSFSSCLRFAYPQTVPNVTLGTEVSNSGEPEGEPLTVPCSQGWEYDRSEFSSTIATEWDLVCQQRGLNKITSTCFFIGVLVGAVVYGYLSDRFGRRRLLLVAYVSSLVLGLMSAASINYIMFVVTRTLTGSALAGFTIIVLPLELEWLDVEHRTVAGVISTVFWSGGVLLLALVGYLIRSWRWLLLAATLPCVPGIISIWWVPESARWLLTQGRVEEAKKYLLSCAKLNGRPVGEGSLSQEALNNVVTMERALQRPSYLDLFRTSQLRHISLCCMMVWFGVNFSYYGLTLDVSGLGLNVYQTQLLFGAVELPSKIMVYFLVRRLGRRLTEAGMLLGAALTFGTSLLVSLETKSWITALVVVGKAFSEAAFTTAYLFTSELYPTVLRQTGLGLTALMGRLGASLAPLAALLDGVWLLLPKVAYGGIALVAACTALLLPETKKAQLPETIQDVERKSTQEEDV
How it was run: (§2)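 Oocytes were injected with 10 ng capped L5 cRNA or left as controls, then held 2–3 days at 18°C. Radiolabeled substrates ([14C]α-ketoglutarate 7 μM, [3H]PGE2 6 nM, [3H]methotrexate 1 μM, [14C]acetylsalicylate 20 μM, [14C]PAH 20 μM) were taken up for 1 h in ND96, pH 7.4, at room temperature. Mean±S.E.M., n=5–8.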

[2] = biological target: T1, Solute carrier family 22 member 7; assay: TP_TRANSPORTER: inhibition of Salicylate uptake (salicylate: 1 uM, BSP: 250 uM) in Xenopus laevis oocytes; format: functional, cell-based; conditions: oocyte
How it was run: (§3)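 Rat liver NLT/OAT2 (L5) cRNA (10 ng capped) was injected into defolliculated oocytes, which were kept 2–3 days at 18°C in gentamicin Barth's, pH 7.4. Uptake of 1 μM [14C]salicylate was measured in ND96 (pH 7.4) at room temperature, with or without inhibitor (1 mM; BSP 250 μM). Results are % of L5-mediated uptake without inhibitor, mean±S.E.M., n=5–8 oocytes.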

[3] = biological target: T1, Solute carrier family 22 member 7; assay: TP_TRANSPORTER: inhibition of Salicylate uptake (salicylate: 1 uM, Cefoperazone: 1000 uM) in Xenopus laevis oocytes; format: functional, cell-based; conditions: oocyte; how it was run: as §3
[4] = biological target: T1, Solute carrier family 22 member 7; assay: TP_TRANSPORTER: inhibition of Salicylate uptake (salicylate: 1 uM, ICG: 1000 uM) in Xenopus laevis oocytes; format: functional, cell-based; conditions: oocyte; how it was run: as §3
[5] = biological target: T1, Solute carrier family 22 member 7; assay: TP_TRANSPORTER: inhibition of Salicylate uptake (salicylate: 1 uM, Rifampicin: 1000 uM) in Xenopus laevis oocytes; format: functional, cell-based; conditions: oocyte; how it was run: as §3
[6] = biological target: T1, Solute carrier family 22 member 7; assay: TP_TRANSPORTER: inhibition of Salicylate uptake (salicylate: 1 uM, Enalapril: 1000 uM) in Xenopus laevis oocytes; format: functional, cell-based; conditions: oocyte; how it was run: as §3
[7] = substrate: O=C(O)CCC(=O)C(=O)O; assay: as §1; format: functional, cell-based, Oocyte; how it was run: as §2
[8] = substrate: O=C(O)c1ccccc1O; assay: cells, lysate or membranes named

Molecule: Nc1ccc(C(=O)NCC(=O)O)cc1 [AMINOHIPPURIC ACID]
- Activity [1]: substrate [+]

Molecule: O=C1OC(c2ccc(O)c(S(=O)(=O)[O-])c2)(c2ccc(O)c(S(=O)(=O)[O-])c2)c2c(Br)c(Br)c(Br)c(Br)c21.[Na+].[Na+] [SULFOBROMOPHTHALEIN SODIUM]
- Activity [2]: inhibitor [(at a rough estimate) <5 % of control]

Molecule: CCN1CCN(C(=O)N[C@@H](C(=O)N[C@@H]2C(=O)N3C(C(=O)O)=C(CSc4nnnn4C)CS[C@H]23)c2ccc(O)cc2)C(=O)C1=O [CEFOPERAZONE]
- Activity [3]: inhibitor [(at a rough estimate) 15 % of control]

Molecule: CCCCC[C@H](O)/C=C/[C@H]1[C@H](O)CC(=O)[C@@H]1C/C=C\CCCC(=O)O [DINOPROSTONE]
- Activity [1]: substrate [+]

Molecule: CN(Cc1cnc2nc(N)nc(N)c2n1)c1ccc(C(=O)N[C@@H](CCC(=O)O)C(=O)O)cc1 [METHOTREXATE]
- Activity [1]: substrate [+]

Molecule: CC1(C)C(/C=C/C=C/C=C/C=C2/N(CCCCS(=O)(=O)[O-])c3ccc4ccccc4c3C2(C)C)=[N+](CCCCS(=O)(=O)[O-])c2ccc3ccccc3c21.[Na+] [INDOCYANINE GREEN]
- Activity [4]: inhibitor [(at a rough estimate) 10 % of control]

Molecule: CO[C@H]1/C=C/O[C@@]2(C)Oc3c(C)c(O)c4c(O)c(c(/C=N/N5CCN(C)CC5)c(O)c4c3C2=O)NC(=O)/C(C)=C\C=C\[C@H](C)[C@H](O)[C@@H](C)[C@@H](O)[C@@H](C)[C@H](OC(C)=O)[C@@H]1C [RIFAMPIN]
- Activity [5]: inhibitor [(at a rough estimate) 15 % of control]

Molecule: CCOC(=O)[C@H](CCc1ccccc1)N[C@@H](C)C(=O)N1CCC[C@H]1C(=O)O
- Activity [6]: inhibitor [(at a rough estimate) 80 % of control]

Molecule: CC(=O)Oc1ccccc1C(=O)O [ASPIRIN]
- Activity [1]: substrate [+]

Molecule: CC[N+](CC)(CC)CC [TETRYLAMMONIUM]
- Activity [1]: is not a substrate [-]

B1: Solute carrier family 22 member 7 (Rattus norvegicus) (protein)
chain: T1 sequence (Q5RLM2 whole entry)
- Km [7]: 17.8 µM
- Km [8]: 88.8 µM
